Screens: PubChem, several laboratories
UCH37 inh: human UCH37 deubiquitinating enzyme inhibition | purified proteasome/UCH37, Ub-AMC cleavage fluorescence | AID 588478 | Q9Y5K5 | 330,000 tested, 0.33% active | inhibition, % (no concentration beside the values);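 active = mean inhibition over replicate wells above about 20%, limit read from the data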
Target sequence (Q9Y5K5 whole entry, looked up): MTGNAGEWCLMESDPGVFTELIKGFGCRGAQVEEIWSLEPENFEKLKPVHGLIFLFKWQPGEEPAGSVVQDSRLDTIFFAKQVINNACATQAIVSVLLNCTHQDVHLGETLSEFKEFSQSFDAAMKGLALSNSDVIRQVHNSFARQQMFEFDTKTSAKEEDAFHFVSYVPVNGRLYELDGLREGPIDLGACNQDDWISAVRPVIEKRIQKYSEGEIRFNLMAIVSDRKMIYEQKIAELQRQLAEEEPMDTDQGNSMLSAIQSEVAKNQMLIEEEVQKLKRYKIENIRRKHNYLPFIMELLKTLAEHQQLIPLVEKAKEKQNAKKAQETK
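Signal – fluorescence, ex 355 nm, em 460 nm · System – Proteasome-bound UCH37 · Input – 0.15 nM proteasome as dispensed · Timing – 30 min preincubation with enzyme, 25 min cleavage at room temperature · Read-out basis – percent inhibition of cleavage signal versus uninhibited and no-proteasome wells · Medium – Tris-HCl pH 7.4 with ATP-MgCl2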
PP5 primary: inhibitors of human protein phosphatase 5 (PP5) | P53041 | purified PP5c, OMFP substrate fluorescence | inhibition, % at 6.7 µM | 320,000 tested, 0.18% active | AID 1987;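 active = inhibition above the campaign's mean inhibition across all tested compounds plus 3 SD, cut at about 9.5% in these data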
PP1 counter: PP1-alpha (human) inhibition in PP5 counter-screen; P62136; purified PP1alpha, OMFP fluorescence; inhibition, % at 6.7 µM; 320,000 tested, 0.9% active; AID 2235;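 active = inhibition above the mean inhibition of all tested compounds plus 3 SD, computed separately for each screening campaign, cut at about 15% in these data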
Target sequence (P62136 whole entry, looked up): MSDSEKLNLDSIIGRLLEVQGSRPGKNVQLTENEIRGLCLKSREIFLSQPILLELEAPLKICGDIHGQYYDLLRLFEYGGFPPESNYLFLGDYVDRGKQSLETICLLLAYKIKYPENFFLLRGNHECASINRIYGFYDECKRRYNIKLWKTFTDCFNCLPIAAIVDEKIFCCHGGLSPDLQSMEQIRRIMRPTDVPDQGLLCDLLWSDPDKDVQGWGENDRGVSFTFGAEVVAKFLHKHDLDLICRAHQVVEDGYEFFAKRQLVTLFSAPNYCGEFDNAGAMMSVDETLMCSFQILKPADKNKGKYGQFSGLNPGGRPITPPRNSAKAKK
UBC13 polyUb: human UBC13 polyubiquitination inhibition. AID 485273. P61088. UBC13 polyubiquitin chain formation, TR-FRET. 330,000 tested, 0.47% active. inhibition, % at 20 µM; in the data active = inhibition above about 45%, passing the limit was not always enough
CTSL1 counter: counter-screen for PFM18AAP inhibitors: inhibitors of F. hepatica cathepsin L1; AID 1906; inhibition, % at 5.96 µM; recombinant F. hepatica cathepsin L1, Z-Leu-Arg-MCA fluorescence; 300,000 tested, 0.49% active;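 active = inhibition above the mean of all tested compounds plus 3 SD, set per screening campaign, cut at about 17% in these data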
PREPL inhibitor: human PREPL enzyme inhibition; recombinant PREPL, fluorescence polarization activity-based probe; inhibition, % at 5.96 µM; 320,000 tested, 0.68% active; in the data active = inhibition above about 43%
PP1 inh confirm: human PP1 phosphatase inhibition, confirmation; shares compounds with PP1 counter; purified PP1alpha, OMFP substrate fluorescence; inhibition, % at 6.7 µM; 1,900 tested, 52% active; AID 2358;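 active = mean PP1 inhibition above a set limit taken from the earlier primary screen, cut at about 15% in these data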
PP5 inh counter: counter-screen for PP1 inhibitors: human PP5 phosphatase inhibition | shares compounds with PP1 counter | purified PP5c, OMFP fluorescence | inhibition, % at 6.7 µM | 1,900 tested, 4% active | AID 2360;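 active = mean PP5 inhibition over triplicate wells above about 9.5% taken from the earlier PP1 screen, limit read from the data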
A number is an active result. Shown are actives, neighbours in structure and some others; about 2.3% of the full set was active somewhere.

For COc1ccc(-c2cn[nH]c2-c2ccc(OC)cc2O)cc1 the results were UCH37 inh inactive, PP5 primary inactive, PP1 counter inactive, UBC13 polyUb inactive, CTSL1 counter inactive and PREPL inhibitor inactive.
For COc1cc(C=NN2C(C)CCCC2C)cc(OC)c1O (stereo not drawn) the results were UCH37 inh inactive.
O=c1c(Cl)c(N/N=C/c2ccc(Cl)cc2)cnn1-c1ccccc1 was read as PP5 primary inactive, PP1 counter 29, UBC13 polyUb inactive, CTSL1 counter inactive, PREPL inhibitor inactive, PP1 inh confirm 21 and PP5 inh counter inactive.
For Cc1ccc(C(=O)Nc2nc(-c3ccccn3)cs2)cc1S(=O)(=O)N1CCOCC1 the results were UCH37 inh inactive, PP5 primary inactive, PP1 counter 31, UBC13 polyUb inactive, PREPL inhibitor inactive, PP1 inh confirm 35 and PP5 inh counter inactive.
Screening CCOC(=O)C1=C(O)C(=O)N(c2ccc(S(N)(=O)=O)cc2)C1c1ccc(Br)cc1 (stereo not drawn) returned UCH37 inh inactive, PP5 primary inactive, PP1 counter 20.9, UBC13 polyUb inactive, CTSL1 counter inactive, PREPL inhibitor inactive, PP1 inh confirm inactive and PP5 inh counter inactive.
CCCCNC(=O)CCCCC(=O)NN=Cc1cccc(Cl)c1 was read as UCH37 inh inactive.
`CCCCCCSc1cc(-c2nc3cnccn3c2NCc2ccccc2)ccc1OC` gave UCH37 inh inactive, PP5 primary inactive, PP1 counter 17.8, UBC13 polyUb inactive, CTSL1 counter inactive, PREPL inhibitor inactive, PP1 inh confirm inactive and PP5 inh counter inactive.
For O=C(Nc1ccc(Cl)c(C(F)(F)F)c1)c1ccncc1 the results were UCH37 inh inactive, PP5 primary inactive, PP1 counter inactive, UBC13 polyUb inactive, CTSL1 counter inactive and PREPL inhibitor inactive.
Screening COC(=O)CCC/C=C1/SCC(NC(=O)c2ccccc2)C1=NO (stereo not drawn) returned UCH37 inh inactive.
For CCOC(=O)c1ccc2c(c1)C1C=CCC1C(C(=O)O)N2 (stereo not drawn) the results were UCH37 inh inactive, PP5 primary inactive, PP1 counter 29.9, UBC13 polyUb inactive, CTSL1 counter inactive, PREPL inhibitor inactive, PP1 inh confirm inactive and PP5 inh counter inactive.
For O=c1c2ccccc2nc(COc2ccccc2)n1N=Cc1c[nH]c2ccccc12 the results were UCH37 inh inactive.
`COc1cccc(N2CCN(C(=O)CC(NC(=O)c3ccccc3)c3ccccc3)CC2)c1` (stereo not drawn) gave UCH37 inh inactive, PP5 primary inactive, PP1 counter inactive, UBC13 polyUb inactive and PREPL inhibitor inactive.
`CN(C)CCOc1ccc(/C(=C(/CCCl)c2ccccc2)c2ccccc2)cc1` gave UCH37 inh inactive, PP5 primary inactive, PP1 counter 21.1, UBC13 polyUb inactive, CTSL1 counter inactive, PREPL inhibitor inactive, PP1 inh confirm inactive and PP5 inh counter inactive.
`CC1=NN(c2nc3ccccc3[nH]2)C(=O)/C1=C/N(C)C` gave UCH37 inh inactive, PP5 primary inactive, PP1 counter 23.3, UBC13 polyUb inactive, CTSL1 counter inactive, PREPL inhibitor inactive, PP1 inh confirm inactive and PP5 inh counter inactive.
`CN(C)C(=O)C[n+]1ccc(/C=N/O)cc1` gave PP5 primary inactive, PP1 counter inactive, UBC13 polyUb inactive, CTSL1 counter inactive and PREPL inhibitor inactive.
`CCOc1ccc(NC(=O)c2ccc(NC(=O)c3ccc(CN4CCOCC4)cc3)cc2)cc1` gave UCH37 inh inactive, PP5 primary inactive, PP1 counter 21.6, UBC13 polyUb inactive, CTSL1 counter inactive, PREPL inhibitor inactive, PP1 inh confirm 40.8 and PP5 inh counter inactive.
Screening CCc1n[nH]c(=S)n1N=Cc1ccc(N(C)c2ccccc2)cc1 returned UCH37 inh inactive.
C=CCOC(=O)C1=C(C)NC(SCC(=O)Nc2ccc(C)c(Cl)c2)=C(C#N)C1c1ccco1 (stereo not drawn) was read as UCH37 inh inactive, PP5 primary inactive, PP1 counter 18.9, UBC13 polyUb inactive, CTSL1 counter inactive, PREPL inhibitor inactive, PP1 inh confirm inactive and PP5 inh counter inactive.
`c1ccc(-c2nc3cc4ccccc4cc3[nH]2)nc1` gave UCH37 inh inactive, PP5 primary inactive, PP1 counter 30, UBC13 polyUb inactive, CTSL1 counter inactive, PREPL inhibitor inactive, PP1 inh confirm 20 and PP5 inh counter inactive.
For Cc1ccc(-n2ncc(C#N)c2N=CN2CCN(C)CC2)cc1 the results were UCH37 inh inactive.
Screening Cc1cccc(N2CCN(C(=O)CC(NC(=O)c3ccccc3)c3ccccc3)CC2C)c1 (stereo not drawn) returned UCH37 inh inactive, PP5 primary inactive, PP1 counter 20, UBC13 polyUb inactive, CTSL1 counter inactive, PREPL inhibitor inactive, PP1 inh confirm inactive and PP5 inh counter inactive.
Screening COc1ccccc1-c1nc(SCC(=O)NCc2ccco2)c2c(=O)n(C)c(=O)n(C)c2n1 returned UCH37 inh inactive, PP5 primary inactive, PP1 counter inactive, UBC13 polyUb inactive, CTSL1 counter inactive and PREPL inhibitor inactive.
`Cc1[nH]n2c(=O)cc(-c3ccc([N+](=O)[O-])cc3)nc2c1-c1ccccc1` gave UCH37 inh inactive, PP5 primary inactive, PP1 counter 44.6, UBC13 polyUb inactive, CTSL1 counter inactive, PREPL inhibitor inactive, PP1 inh confirm 34.9 and PP5 inh counter inactive.
For CCn1c(O)c(C=NN=C2CCCCC2)c2cc(C3=NNC(=O)CC3)ccc21 the results were UCH37 inh inactive.
`Cc1cc(C)nc(SCc2ccc(C(=O)NN=C3CCCC(=O)C3)cc2)n1` gave UCH37 inh inactive.
`CCOC(=O)C(=NNc1ncnc2ccccc12)c1ccc(OC)cc1` gave UCH37 inh inactive.
`C/C(C=NNC(=O)Cc1cccn1C)=C\c1ccco1` gave UCH37 inh inactive.
